For 6 molecules, inhibition, Ki and Inhibition results are on record in ChEMBL document CHEMBL1128340, “Nonpeptidic inhibitors of human leukocyte elastase. 6. Design of a potent, intratracheally active, pyridone-based trifluoromethyl ketone” (J Med Chem, 1995).

What is called Ki is a dissociation constant, usually derived from enzyme kinetics or from competition with a known ligand. High values mean lower affinity, low ones higher affinity. As a reminder, the Inhibition is the relative decrease from the control value, in per cent.

Experiment [1] concerns Cricetinae gen. sp. Description: Compound at an intratracheal dose of […] was tested in vivo in hamster for the inhibition of elastase-induced lung hemorrhage by acute hemorrhagic assay; Not statistically significant. Format: functional, organism-based. To be noted: Cricetulus griseus. The method in brief: (§1)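 Hamster acute hemorrhagic assay: test agent given intratracheally at 100 nmol/animal 30 min before intratracheal instillation of 50 μg HLE. Read-out is percent inhibition of elastase-induced lung hemorrhage versus controls. Significance is by Student's t test, P < 0.05; NS means not significant at that dose.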

Experiment [2] deals with Cricetinae gen. sp. The experiment can be described thus: Compound at an oral dose of 2.5 mg/Kg was tested in vivo in hamster for the inhibition of elastase-induced lung hemorrhage by acute hemorrhagic assay; Not statistically significant. Type of experiment: functional, organism-based. Particulars: Cricetulus griseus.
Experiment [3] addresses T1, Neutrophil elastase (Homo sapiens, UniProt P08246).
T1 sequence (P08246 whole entry): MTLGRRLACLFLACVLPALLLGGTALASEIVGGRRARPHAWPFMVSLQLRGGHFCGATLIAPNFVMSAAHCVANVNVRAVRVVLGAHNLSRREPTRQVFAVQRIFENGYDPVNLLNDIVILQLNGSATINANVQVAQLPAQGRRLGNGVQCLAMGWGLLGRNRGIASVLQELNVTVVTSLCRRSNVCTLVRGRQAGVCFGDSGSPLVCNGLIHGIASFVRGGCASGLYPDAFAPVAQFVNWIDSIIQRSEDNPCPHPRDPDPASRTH
Description: In vitro inhibition constant (Ki) against human leukocyte elastase (HLE-catalyzed hydrolysis of MeO-Suc-Ala-Ala-Pro-Ala-pNA).

The test system of experiment [4] is Cricetinae gen. sp. The experiment can be described thus: Compound at an intratracheal dose of 100 nM was tested in vivo in hamster for the inhibition of elastase-induced lung hemorrhage by acute hemorrhagic assay. Format: functional, Cricetulus griseus. The method in brief: as §1
Experiment [5] has as its system Cricetinae gen. sp. The experiment can be described thus: Compound at an oral dose of 5 mg/Kg was tested in vivo in hamster for the inhibition of elastase-induced lung hemorrhage by acute hemorrhagic assay; Not statistically significant. Format: functional, organism-based. Particulars: Cricetulus griseus.

The source made the active and inactive calls. The calls are words filed in the database; no cut-off is given here.

Regarding `CC(C)C(NC(=O)Cn1c(-c2ccccc2)ccc(NC=O)c1=O)C(=O)C(F)(F)F` (stereo unspecified), the inhibition entry in experiment [1] was “inactive”.
On to `Cc1ccccc1S(=O)(=O)NC(=O)c1ccc(S(=O)(=O)Nc2ccc(-c3ccccc3)n(CC(=O)NC(C(=O)C(F)(F)F)C(C)C)c2=O)cc1` (stereo unspecified), for which the inhibition result in experiment [2] was “inactive”. Besides, the affinity in experiment [3] corresponds to a Ki of 18 nM. This molecule displayed an Inhibition in experiment [4] of 97%.
For `COc1ccc(S(=O)(=O)N[C@H](C(=O)N2CCC[C@H]2C(=O)NC(C(=O)C(F)(F)F)C(C)C)C(C)C)cc1` (stereo partly specified), the affinity in experiment [3] corresponds to a Ki of 8 nM.
`CC(=O)Nc1ccc(S(=O)(=O)Nc2ccc(-c3ccccc3)n(CC(=O)NC(C(=O)C(F)(F)F)C(C)C)c2=O)cc1` (stereo unspecified) yielded an Inhibition in experiment [4] of 95%.
`CC(C)C(NC(=O)Cn1c(-c2ccccc2)ccc(NS(=O)(=O)c2ccc(C(=O)NS(=O)(=O)c3ccc(Cl)cc3)cc2)c1=O)C(=O)C(F)(F)F` (stereo unspecified): the inhibition result in experiment [2] was “inactive”. In addition, affinity in experiment [3] was put at a Ki of 9.4 nM. For the same molecule, the Inhibition in experiment [4] is on record as 96%.
For `CC(C)C(NC(=O)Cn1c(-c2ccccc2)ccc(NS(=O)(=O)c2ccccc2)c1=O)C(=O)C(F)(F)F` (stereo unspecified), the inhibition entry in experiment [1] and in experiment [5] was “inactive” throughout.
